Bioassay records (PubChem BioAssay)
Most compounds without a hit are left out; they make up all but 2.8% or so of the library.
E-sel inducer: E-selectin induction on HUVECs; P16581; HUVEC E-selectin immunofluorescence imaging; normalized: neutral wells 0, TNF-alpha wells 100; activation, % at 7.58 µM; actives 0.37% (n = 260,000); AID 686992;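 active = mean E-selectin-positive cell signal at least 10% of the positive control, reached in at least 60% of replicates, without over 20% cell loss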
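Test system: HUVEC; input: 3,000 HUVEC/well; measured by: immunofluorescence imaging; read-out: % PE-positive cells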
DENV2 CPE: protects cells from dengue virus 2 cytopathic effect. DENV2-infected cells, cytopathic effect rescue, plate reader. CPE inhibition, % at 9.99 µM. actives 1.7% (n = 350,000). AID 651640; in the data active = CPE inhibition above about 20%, passing the limit was not always enough; tested in BHK-21 cells;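 also: 0% = median of neutral control wells and 100% = median of positive control wells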
SIRT5 inh: blocks human SIRT5 desuccinylation of peptide; Q9NXA8; Purified SirT5, succinyl-peptide AMC, trypsin-coupled fluorescence; inhibition, % at 15 µM; actives 1.1% (n = 330,000); AID 652115; in the data active = inhibition above about 15%
An asterisk follows results filed as active; . = no result given.

SMILES | E-sel inducer | DENV2 CPE | SIRT5 inh
COc1cccc(-c2ccc([C@@H]3[C@H]4CN(C(=O)Cc5ccncc5)CCCCN4[C@H]3CO)cc2)c1 | 0 | -12 | 3
N#Cc1cccc(-c2ccc([C@@H]3[C@@H](CO)N4CCCCN(C(=O)Cc5cccnc5)C[C@H]34)cc2)c1 | -1 | . | -1
NCCc1ccc(S(N)(=O)=O)cc1 | 0 | 6 | -2
COC(=O)[C@H]1[C@H](CO)[C@H]2Cn3c(ccc(-c4ccc(F)cc4)c3=O)[C@@H]1N2Cc1cccnc1 | 0 | -3 | -11
COC(=O)[C@@H]1[C@@H](CO)[C@@H]2Cn3c(ccc(-c4ccccc4)c3=O)[C@H]1N2CC1CC1 | 0 | 2 | 1
CCCNC(=O)[C@H]1[C@H](CO)[C@H]2Cn3c(cccc3=O)[C@H]2N1C | 0 | -4 | -1
NCCc1ccccc1 | . | 43* | 0
COC(=O)C[C@H]1CC[C@@H]2NC[C@@H](O)COC[C@H]2O1 | 0 | 6 | 4
COc1ccc(N2C(=O)NC(=O)/C(=C/c3ccc(N4CCOCC4)cc3)C2=O)cc1 | 3 | -4 | 1
CCCN1[C@@H]2c3ccc(-c4ccc(OC)cc4)c(=O)n3C[C@H]1[C@H](CO)[C@H]2C(=O)OC | 0 | -4 | -23
O=C(Cc1cccnc1)N1CCCCN2[C@H](CO)[C@@H](c3ccc(C#CC4CCCC4)cc3)[C@H]2C1 | 0 | 40* | -1
COc1ccc(C#Cc2ccc([C@@H]3[C@H]4CN(C(=O)Cc5cccnc5)CCCCN4[C@H]3CO)cc2)cc1 | 0 | -8 | 2
COC(=O)[C@@H]1[C@@H](CO)[C@@H]2Cn3c(ccc(-c4cccc(OC)c4)c3=O)[C@H]1N2C(=O)c1ccccc1F | 0 | 1 | -25
CCC(=O)N1[C@@H]2c3ccc(-c4cccc(F)c4)c(=O)n3C[C@H]1[C@H](CO)[C@H]2C(=O)OC | 0 | 6 | -13
COc1ccccc1N1C(=O)NC(=O)/C(=C\c2cnn(-c3ccccc3)c2)C1=O | 4 | . | 1
COc1cc2c(c(OC)c1OC)-c1ccc(O)c(=O)cc1[C@@H](N)CC2 | . | 86* | 0
O=C(N/N=C/c1c(O)n(CCc2ccccc2)c(=O)[nH]c1=O)c1ccccc1O | 0 | -1 | 38*
O=C1CNC[C@@H]2[C@@H](c3ccc(Br)cc3)[C@H](CO)N12 | 0 | -7 | -3
O=C(N/N=C/c1c(O)n(Cc2ccccc2)c(=O)[nH]c1=O)c1ccccc1O | 2 | . | .
O=C(Cc1ccncc1)N1CCCCN2[C@H](CO)[C@@H](c3ccc(C#CC4(O)CCCC4)cc3)[C@@H]2C1 | 0 | -8 | -7
COc1cc2c(c(OC)c1OC)-c1ccc(C(=O)O)cc1[C@@H](NC(C)=O)CC2 | 0 | . | .
O=C(Cc1cccnc1)N1CCCCN2[C@H](C1)[C@H](c1ccc(C#CC3CCCC3)cc1)[C@@H]2CO | 0 | 19 | 3
N#Cc1cccc(-c2ccc([C@H]3[C@H](CO)N4CCCCN(C(=O)Cc5cccnc5)C[C@@H]34)cc2)c1 | 0 | 6 | -7
COc1ccc(N2C(=O)NC(=O)/C(=C/c3ccc([N+](=O)[O-])s3)C2=O)cc1 | 0 | 11 | 16*
CCCN1[C@@H]2c3ccc(-c4cccc(OC)c4)c(=O)n3C[C@H]1[C@H](CO)[C@H]2C(=O)OC | 0 | 12 | -7
SMILES | E-sel inducer | DENV2 CPE | SIRT5 inh
O=C(Cc1cccnc1)N1CCCCN2[C@@H](CO)[C@@H](c3ccc(C#CC4CCCC4)cc3)[C@@H]2C1 | 0 | 32* | 12
Cc1ccc(OC(=O)N(C)C[C@H]2OCc3ccccc3-c3c(n(C)c4ccccc34)C(=O)N([C@H](C)CO)C[C@@H]2C)cc1 | -2 | 2 | 11
O=C(Cc1cccnc1)N1CCCCN2[C@@H](CO)[C@@H](c3ccc(C#CC4(O)CCCC4)cc3)[C@@H]2C1 | 0 | 40* | -1
COC(=O)C1=C(c2ccc(-c3ccccc3)c(F)c2)C[C@@H]2CC[C@H]1N2C(=O)NCCc1ccccc1 | 0 | 30* | -5
N#Cc1cccc(-c2ccc([C@H]3[C@@H](CO)N4CCCCN(C(=O)Cc5cccnc5)C[C@H]34)cc2)c1 | 0 | 38* | -2
COc1ccc(C#Cc2ccc([C@@H]3[C@@H](CO)N4CCCCN(C(=O)Cc5ccncc5)C[C@@H]34)cc2)cc1 | 1 | 36* | 6
O=C(Cc1cccnc1)N1CCCCN2[C@H](CO)[C@H](c3ccc(C#CC4CCCC4)cc3)[C@H]2C1 | 0 | 13 | 0
O=C(Cc1cccnc1)N1CCCCN2[C@H](CO)[C@H](c3ccc(C#CC4(O)CCCC4)cc3)[C@@H]2C1 | 0 | 0 | 0
COc1ccc(C#Cc2ccc([C@H]3[C@@H](CO)N4CCCCN(C(=O)Cc5ccncc5)C[C@@H]34)cc2)cc1 | 0 | -4 | -1
